Reference: ChEMBL document CHEMBL2401645, “Bivalent ligands that target μ opioid (MOP) and cannabinoid1 (CB1) receptors are potent analgesics devoid of tolerance” (2013)
Active and inactive are the calls of the source. No cut-off for these calls is given here.

Key:
[1] = tested on: Mus musculus; experiment: Reduction in tolerance acquisition in ICR-CD1 mouse assessed as compound antinociception effect at 125 to 2500 pmol, icv administered on day 1 and repeated on day 2 measured on day 1 by radiant heat tail flick test; type: functional; set-up: scale not given: the % may be the effect or the level left
Procedure, shortened: (§1)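 Tolerance test in male ICR-CD1 mice given i.c.v. The highest dose of the day-1 dose-response curve is given on day 1 and repeated 24 h later in the same mice. Radiant-heat tail-flick %MPE is recorded each day, and mice with no significant day-to-day difference are classed as not tolerant.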

[2] = tested on: Mus musculus; experiment: Reduction in tolerance acquisition in ICR-CD1 mouse assessed as compound antinociception effect at 125 to 2500 pmol, icv administered on day 1 and repeated on day 2 measured on day 2 by radiant heat tail flick test; type: functional; set-up: scale not given: the % may be the effect or the level left; procedure, shortened: as §1
[3] = tested on: Mus musculus; experiment: Reduction in tolerance acquisition in ICR-CD1 mouse assessed as compound antinociception effect at 125 to 2500 pmol intrathecally administered on day 1 and repeated on day 2 measured on day 2 by radiant heat tail flick test; type: functional; set-up: scale not given: the % may be the effect or the level left
[4] = tested on: Mus musculus; experiment: Ratio of ED50 for antinociception activity in icv dosed ICR-CD1 mouse to ED50 for antinociception activity in intrathecally dosed ICR-CD1 mouse by radiant heat tail flick test; type: functional
Procedure, shortened: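 ED50 values (pmol/mouse) come from radiant-heat tail-flick dose-response curves in male ICR-CD1 mice after i.c.v. or i.t. injection, with %MPE read-out and at least three groups of 8–10 mice per curve. The ratio is i.c.v. ED50 divided by i.t. ED50.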

[5] = tested on: Mus musculus; experiment: Reduction in tolerance acquisition in ICR-CD1 mouse assessed as compound antinociception effect at 125 to 2500 pmol intrathecally administered on day 1 and repeated on day 2 measured on day 1 by radiant heat tail flick test; type: functional; set-up: scale not given: the % may be the effect or the level left
[6] = tested on: Mus musculus; experiment: Antinociceptive activity against icv dosed ICR-CD1 mouse by radiant heat tail flick test; type: functional
Procedure, shortened: (§2)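 Male ICR-CD1 mice (17–25 g), single i.c.v. or i.t. injection; tail-flick latency to radiant heat. Antinociception as %MPE = (Test − Control)/(10 − Control) × 100. Dose-response curves from at least three groups of 8–10 mice, each mouse used once; ED50 with 95% C.I. in pmol/mouse.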

[7] = tested on: Mus musculus; experiment: Antinociceptive activity against intrathecally dosed ICR-CD1 mouse by radiant heat tail flick test; type: functional; procedure, shortened: as §2
[8] = molecular target: Cannabinoid receptor 1/Mu-type opioid receptor (Homo sapiens) (UniProt P21554+P35372); experiment: Induction of human MOPR/CB1receptor internalization transiently expressed in HEK293 cells at 1 uM after 30 mins by immunofluorescence assay; type: cell-based
Procedure, shortened: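 HEK-293 cells were transiently transfected with human MOP and CB1 cDNA (16 μg per 2 million cells) and seeded into chamber slides 24 h later. After a further 24 h, cells were exposed to ligand (1 μM) for 30 min. They were then fixed in 4% paraformaldehyde and incubated overnight at 4°C with MOP- and CB1-selective primary antibodies. Fluorescent secondaries (red MOP, green CB1) were applied, and receptor location was imaged by confocal microscopy.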

[9] = tested on: Mus musculus; experiment: Antinociceptive activity in ICR-CD1 mouse at 2500 pmol, icv by radiant heat tail flick test; type: functional
[10] = tested on: Mus musculus; experiment: Antinociceptive activity in ICR-CD1 mouse at 250 pmol administered intrathecally by radiant heat tail flick test; type: functional
[11] = tested on: Mus musculus; experiment: Antinociceptive activity in ICR-CD1 mouse at 250 pmol, icv by radiant heat tail flick test; type: functional
[12] = tested on: Mus musculus; experiment: Antinociceptive activity in ICR-CD1 mouse at 2500 pmol administered intrathecally by radiant heat tail flick test; type: functional
[13] = tested on: Mus musculus; experiment: Reduction in tolerance acquisition in ICR-CD1 mouse assessed as compound antinociception effect at 125 to 2500 pmol, icv administered on day 1 measured after 24 hrs by radiant heat tail flick test; type: functional; set-up: scale not given: the % may be the effect or the level left
[14] = tested on: Mus musculus; experiment: Reduction in tolerance acquisition in ICR-CD1 mouse assessed as compound antinociception effect at 125 to 2500 pmol, icv administered on day 1 and repeated after 48 hrs measured on day 3 by radiant heat tail flick test; type: functional; set-up: scale not given: the % may be the effect or the level left

CNC(=O)COCC(=O)NCCCCCNC(=O)COCC(=O)N[C@H]1CC[C@@]2(O)[C@H]3Cc4ccc(O)c5c4[C@@]2(CCN3C)[C@H]1O5
Activity [1]: 82.15%
Activity [2]: 24.14%
Activity [3]: 39.54%
Ratio ED50 [4]: 1.01
Activity [5]: 75.98%
ED50 [6]: 108 pmol
ED50 [7]: 106 pmol
Activity [8]: Active

CNC(=O)COCC(=O)NCCCCNC(=O)COCC(=O)N1CCC(NC(=O)c2nn(-c3ccc(Cl)cc3Cl)c(-c3ccc(Cl)cc3)c2C)CC1
Activity [9]: 20%
Activity [10]: 20%
Activity [11]: 20%
Activity [8]: inactive
Activity [12]: 20%

Cc1c(C(=O)NC2CCN(C(=O)COCC(=O)NCCCCCCNC(=O)COCC(=O)N[C@H]3CC[C@@]4(O)[C@H]5Cc6ccc(O)c7c6[C@@]4(CCN5C)[C@H]3O7)CC2)nn(-c2ccc(Cl)cc2Cl)c1-c1ccc(Cl)cc1
Activity [1]: 95.43%
Activity [2]: 86.33%
Activity [3]: 79.58%
Ratio ED50 [4]: 9.86
Activity [5]: 78.51%
ED50 [6]: 189 pmol
ED50 [7]: 19 pmol
Activity [8]: Active

Cc1c(C(=O)NC2CCN(C(=O)COCC(=O)N[C@H]3CC[C@@]4(O)[C@H]5Cc6ccc(O)c7c6[C@@]4(CCN5C)[C@H]3O7)CC2)nn(-c2ccc(Cl)cc2Cl)c1-c1ccc(Cl)cc1
Activity [1]: 77.72%
Activity [2]: 63.7%
Activity [3]: 73.41%
Ratio ED50 [4]: 19.48
Activity [5]: 81.72%
ED50 [6]: 523 pmol
ED50 [7]: 27 pmol
Activity [8]: Active

Cc1c(C(=O)NN2CCCCC2)nn(-c2ccc(Cl)cc2Cl)c1-c1ccc(Cl)cc1
Activity [9]: inactive
Activity [12]: inactive

Cc1c(C(=O)NC2CCN(C(=O)N[C@H]3CC[C@@]4(O)[C@H]5Cc6ccc(O)c7c6[C@@]4(CCN5C)[C@H]3O7)CC2)nn(-c2ccc(Cl)cc2Cl)c1-c1ccc(Cl)cc1
Activity [1]: 64.27%
Activity [2]: 33.85%
Activity [3]: 66.01%
Ratio ED50 [4]: 2.18
Activity [5]: 73.55%
ED50 [6]: 1219 pmol
ED50 [7]: 559 pmol

Cc1c(C(=O)NC2CCN(C(=O)COCC(=O)NCCNC(=O)COCC(=O)N[C@H]3CC[C@@]4(O)[C@H]5Cc6ccc(O)c7c6[C@@]4(CCN5C)[C@H]3O7)CC2)nn(-c2ccc(Cl)cc2Cl)c1-c1ccc(Cl)cc1
Activity [1]: 83.47%
Activity [2]: 66.99%
Activity [3]: 72.5%
Ratio ED50 [4]: 1.31
Activity [5]: 98.33%
ED50 [6]: 55 pmol
ED50 [7]: 42 pmol
Activity [8]: Active

Cc1c(C(=O)NC2CCN(C(=O)COCC(=O)NCCCCCCCNC(=O)COCC(=O)N[C@H]3CC[C@@]4(O)[C@H]5Cc6ccc(O)c7c6[C@@]4(CCN5C)[C@H]3O7)CC2)nn(-c2ccc(Cl)cc2Cl)c1-c1ccc(Cl)cc1
Activity [1]: 89.75%
Activity [3]: 87.91%
Activity [13]: 47%
Activity [14]: 72.81%
Ratio ED50 [4]: 1.8
Activity [5]: 92.2%
ED50 [6]: 9 pmol
ED50 [7]: 5 pmol
Activity [8]: inactive
